Measurements as given in ChEMBL document CHEMBL3616462, “Synthesis and antiviral activity of maleopimaric and quinopimaric acids' derivatives” (Bioorg Med Chem, 2015).

Experiments:
[1] = Selectivity index, ratio of CC50 for Influenza A virus (A/California/07/2009(H1N1)) infected MDCK cells to EC50 for antiviral activity against Influenza A virus H1N1 (A/California/07/2009(H1N1)) infected in MDCK cells; format: toxicity, cell-based; settings: dog; read-out: Ratio CC50/EC50
rhinovirus A2 = test: Antiviral activity against human rhinovirus 2 infected in MDCK cells; format: functional, organism-based; settings: Rhinovirus A
[2] = Selectivity index, ratio of CC50 for Influenza A virus (A/Brisbane/10/2007(H3N2)) infected MDCK cells to EC50 for antiviral activity against Influenza A virus (A/Brisbane/10/2007(H3N2)); format: toxicity, cell-based; settings: dog; read-out: Ratio CC50/EC50
[3] = Toxicity against human Huh7ET cells assessed as reduction in beta-actin RNA levels at 20 uM; format: cell-based, Huh-7; settings: Huh7ET cells, values are per cent of control
Procedure, shortened: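 HCV RNA replicon assay in Huh7 ET cells. Compounds were added in triplicate at a single concentration of 20 µM. Cytotoxicity was read as β-actin RNA as % of control, alongside HCV RNA-derived luciferase activity. Interferon-α (2 IU/mL) was the positive control.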

[4] = Selectivity index, ratio of CC50 for Adenovirus Chicago 65089 infected human A549 cells to EC50 for antiviral activity against Adenovirus Chicago 65089 infected in human A549 cells; format: toxicity, cell-based; settings: A549 cells infected with Adenovirus Chicago 65089, read-out: Ratio CC50/EC50
Influenza B virus = test: Antiviral activity against Influenza B virus (B/Florida/4/2006) in MDCK cells; format: functional, cell-based; settings: B/Florida/4/2006, MDCK
[5] = Selectivity index, ratio of CC50 for Influenza A virus (A/Viet Nam/1203/2004(H5N1)) infected MDCK cells to EC50 for antiviral activity against Influenza A virus (A/Viet Nam/1203/2004(H5N1)) infected in MDCK cells; format: toxicity, cell-based; settings: dog; read-out: Ratio CC50/EC50
[6] = Cytotoxicity against Adenovirus Chicago 65089 infected human A549 cells; format: cell-based; settings: A549 cells infected with Adenovirus Chicago 65089
Procedure, shortened: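 Respiratory-virus panel screen on A-549 cells, with compounds supplied as DMSO solutions. CC50 is the cell inhibitory concentration at the 50% endpoint, in µM.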

[7] = Cytotoxicity against HBV infected human HepG2(2.2.15) cells; format: cell-based; settings: HBV infected HepG2(2.2.15) cells
Procedure, shortened: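 Toxicity was measured on confluent 2.2.15 cells alongside the primary anti-HBV assay. CC50 is given in µM.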

[8] = Selectivity index, ratio of CC50 for Influenza B virus (B/Florida/4/2006) infected MDCK cells to EC50 for antiviral activity against Influenza B virus (B/Florida/4/2006) in MDCK cells; format: toxicity, cell-based; settings: dog; read-out: Ratio CC50/EC50
[9] = Cytotoxicity against HPV11 infected PHK cells epithelial raft cultures by standard AACF screening assay; format: cell-based; settings: human
[10] = Antiviral activity against SARS coronavirus Urbani infected in African green monkey Vero 76 cells; format: functional, cell-based; settings: Severe acute respiratory syndrome-related coronavirus
[11] = Selectivity index, ratio of CC50 for HPV11 infected PHK cells epithelial raft cultures by standard AACF screening assay to EC50 for HPV11 infected in PHK cells epithelial raft cultures by standard AACF screening assay
[12] = Cytotoxicity against human rhinovirus 2 infected MDCK cells; format: cell-based, Canis lupus familiaris; settings: dog, MDCK cells infected with human rhinovirus 2
[13] = Cytotoxicity against Influenza B virus (B/Florida/4/2006) infected MDCK cells; format: cell-based, Canis lupus familiaris; settings: dog
human papillomavirus 11 = test: Antiviral activity against HPV11 infected in PHK cells epithelial raft cultures by standard AACF screening assay; format: functional, organism-based; settings: human papillomavirus 11, PHK
[14] = Selectivity index, ratio of CC50 for human rhinovirus 2 infected MDCK cells to EC50 for antiviral activity against human rhinovirus 2 infected in MDCK cells; format: toxicity, cell-based; settings: dog, MDCK cells infected with human rhinovirus 2; read-out: Ratio CC50/EC50
[15] = Antiviral activity against Influenza A virus (A/Viet Nam/1203/2004(H5N1)) infected in MDCK cells; format: functional, cell-based
Hepatitis B virus = test: Antiviral activity against HBV infected in human HepG2(2.2.15) cells; format: functional, organism-based
Procedure, shortened: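 Primary anti-HBV screen in confluent 2.2.15 cells, run alongside a toxicity assay in the same cells. Compounds were supplied as DMSO solutions.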

Hepatitis C virus = test: Antiviral activity against HCV infected in human Huh7ET cells assessed as reduction in HCV RNA-derived luciferase activity at 20 uM by luciferase reporter gene assay; format: functional, Hepacivirus hominis; settings: Huh-7
Procedure, shortened: (§1)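 HCV RNA replicon assay in Huh7 ET cells. Compounds were added in triplicate at a single concentration of 20 µM. Antiviral activity was read as HCV RNA-derived luciferase signal, expressed as % of control. Toxicity was read as β-actin RNA, % of control. SI = toxicity/antiviral activity. Interferon-α (2 IU/mL) was the positive control.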

[16] = Selectivity index, ratio of toxicity against human Huh7ET cells assessed as reduction in beta-actin RNA levels at 20 uM to antiviral activity against HCV infected in human Huh7ET cells assessed as reduction in HCV RNA-derived luciferase activity at 20 uM by luciferase reporter gene assay; format: cell-based, Huh-7; settings: read-out: Selectivity Index; procedure, shortened: as §1
[17] = Cytotoxicity against SARS coronavirus Urbani infected African green monkey Vero 76 cells; format: cell-based; settings: chlorocebus sabaeus, Vero 76 cells infected with SARS coronavirus Urbani
[18] = Cytotoxicity against Influenza A virus (A/Viet Nam/1203/2004(H5N1)) infected MDCK cells; format: cell-based, Canis lupus familiaris; settings: dog
[19] = Antiviral activity against Influenza A virus (A/California/07/2009(H1N1)) infected in MDCK cells; format: functional, cell-based
[20] = Cytotoxicity against Influenza A virus (A/California/07/2009(H1N1)) infected MDCK cells; format: cell-based, Canis lupus familiaris; settings: dog
unidentified adenovirus = test: Antiviral activity against Adenovirus Chicago 65089 infected in human A549 cells; format: functional, organism-based; settings: Chicago 65089, A549
[21] = Cytotoxicity against Influenza A virus (A/Brisbane/10/2007(H3N2)) infected MDCK cells; format: cell-based, Canis lupus familiaris; settings: dog
[22] = Antiviral activity against Influenza A virus (A/Brisbane/10/2007(H3N2)) infected in MDCK cells; format: functional, cell-based
[23] = Selectivity index, ratio of CC50 for ARS coronavirus Urbani infected African green monkey Vero 76 cells to EC50 for antiviral activity against ARS coronavirus Urbani infected in African green monkey Vero 76 cells; format: toxicity, cell-based; settings: Vero 76 cells infected with SARS coronavirus Urbani, read-out: Ratio CC50/EC50

Row | Structure (SMILES) | EC50 (rhinovirus A2) [µM] | response, % of control at 20 µM [3] [%] | EC50 (Influenza B virus) [µM] | selectivity ratio [5] | CC50 [6] [µM] | CC50 [7] [µM] | selectivity ratio [8] | CC50 [9] [µM] | EC50 [10] [µM] | Ratio CC50/EC50 [11] | CC50 [12] [µM] | CC50 [13] [µM] | EC50 (human papillomavirus 11) [µM] | EC50 [15] [µM] | EC50 (Hepatitis B virus) [µM] | EC90 (Hepatitis B virus) [µM] | inhibition at 20 µM (Hepatitis C virus) [%] | selectivity ratio at 20 µM [16] | CC50 [17] [µM] | CC50 [18] [µM] | also measured
1 | COC(=O)[C@H]1[C@@H](C(=O)OC)C2(C(=O)OC)CC[C@@H]3[C@](C)(CCC[C@@]3(C)C(=O)OC)[C@H]2C[C@H]1C(=O)C(C)C (stereo partly specified) | 32 | 88.1 | 3.2 | 1 | 32 | 189 | 1.1 | < 50 | > 30 | 30 | 32 | 3.5 | > 50 | 3.2 | > 10 | > 10 | 0.6 | < 1 | 30 | 3.3 | selectivity ratio [1]: 1; selectivity ratio [2]: 1; selectivity ratio [4]: 1; selectivity ratio [14]: 1; EC50 [19]: 32 µM; CC50 [20]: 33 µM; EC50 (unidentified adenovirus): 32 µM; CC50 [21]: 33 µM; EC50 [22]: 32 µM
2 | COC(=O)[C@H](C)NC(=O)[C@]1(C)CCC[C@]2(C)[C@H]3C[C@H]4C(C(C)C)=C[C@]3(CC[C@H]21)[C@@H]1C(=O)CCC(=O)[C@@H]14 | > 25 | 54 | 22 | 1.1 | 47 | 86 | 1.5 | < 25 | 30 | 20 | 25 | 33 | < 25 | 31 | > 10 | > 10 | 60.8 | > 1 | 32 | 33 | selectivity ratio [23]: 1.1; EC50 (unidentified adenovirus): > 47 µM
